Laboratory results reported in ChEMBL document CHEMBL1177815, “Synthesis and molecular docking studies of novel 2-chloro-pyridine derivatives containing flavone moieties as potential antitumor agents” (Bioorg Med Chem Lett, 2010).
Values after ≈ are worked out from the molar mass of the structure shown. Active and inactive are the calls of the source. The rule behind the calls is not given here.

Assays:
[1] = target: DNA polymerase I, thermostable (Thermus aquaticus, UniProt P19821); test: Inhibition of Thermus aquaticus taq polymerase
[2] = target: T1, Telomerase reverse transcriptase (Homo sapiens, UniProt O14746); test: Inhibition of human telomerase in human SGC7901 cells by TRAP assay
[3] = Selectivity index, ratio of IC50 for taq polymerase to IC50 for human telomerase
Procedure, shortened: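 Selectivity index is the ratio of the concentration giving 50% Taq polymerase inhibition to the concentration giving 50% telomerase inhibition (modified TRAP, SGC-7901 cell extract).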

[4] = test system: SGC-7901; test: Cytotoxicity against human SGC7901 after 48 hrs by MTT assay; assay type: functional, cell-based
Procedure, shortened: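 SGC-7901 cells were diluted to 3 × 10⁴ cells/mL and seeded at 100 µL per well, then held 24 h at 37 °C in 5% CO₂ before treatment. Samples at pre-set concentrations went into six wells each, with 5-fluorouracil as positive control and DMSO as negative control. Read-out was absorbance at 570 nm. Data are the mean ± SD of three experiments in triplicate. IC50 is the concentration at which 50% of cells survive.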

[5] = target: DNA polymerase I, thermostable (Thermus aquaticus) (UniProt P19821); test: Inhibition of Thermus aquaticus taq polymerase at 0 to 60 uM
[6] = target: T1, Telomerase reverse transcriptase; test: Inhibition of human telomerase in human SGC7901 cells at 0 to 60 uM by TRAP assay; assay type: cell-based; conditions: SGC-7901
Procedure, shortened: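 Telomerase inhibition was measured by a modified TRAP assay using SGC-7901 cell extract. Compounds were tested across the stated concentration range. IC50 is the concentration giving 50% telomerase inhibition. Ethidium bromide served as reference control.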

[7] = Homo sapiens, SGC-7901, 48 h, read-out: IC50

DNA polymerase I, thermostable, sequence (P19821 whole entry): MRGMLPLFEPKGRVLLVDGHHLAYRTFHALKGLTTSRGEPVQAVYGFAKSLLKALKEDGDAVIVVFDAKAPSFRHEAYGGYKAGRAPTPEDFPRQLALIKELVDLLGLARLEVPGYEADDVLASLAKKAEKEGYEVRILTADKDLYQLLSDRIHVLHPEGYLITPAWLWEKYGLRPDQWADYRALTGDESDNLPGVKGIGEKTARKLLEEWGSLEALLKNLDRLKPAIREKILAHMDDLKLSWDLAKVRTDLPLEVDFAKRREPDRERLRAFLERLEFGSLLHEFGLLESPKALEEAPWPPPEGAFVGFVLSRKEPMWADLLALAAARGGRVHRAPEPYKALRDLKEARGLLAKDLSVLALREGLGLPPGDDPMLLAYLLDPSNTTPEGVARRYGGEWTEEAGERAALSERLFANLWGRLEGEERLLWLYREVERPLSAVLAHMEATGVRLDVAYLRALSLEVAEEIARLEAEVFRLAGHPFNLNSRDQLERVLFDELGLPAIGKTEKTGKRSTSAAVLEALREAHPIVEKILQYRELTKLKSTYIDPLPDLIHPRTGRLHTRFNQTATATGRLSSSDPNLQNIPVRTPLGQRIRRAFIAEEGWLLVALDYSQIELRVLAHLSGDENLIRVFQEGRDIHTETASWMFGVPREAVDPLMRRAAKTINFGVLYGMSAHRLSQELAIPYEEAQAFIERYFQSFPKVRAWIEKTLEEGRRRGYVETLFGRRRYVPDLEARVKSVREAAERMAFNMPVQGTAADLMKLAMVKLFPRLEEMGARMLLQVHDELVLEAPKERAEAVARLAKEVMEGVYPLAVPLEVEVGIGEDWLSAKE
T1 sequence (O14746 whole entry): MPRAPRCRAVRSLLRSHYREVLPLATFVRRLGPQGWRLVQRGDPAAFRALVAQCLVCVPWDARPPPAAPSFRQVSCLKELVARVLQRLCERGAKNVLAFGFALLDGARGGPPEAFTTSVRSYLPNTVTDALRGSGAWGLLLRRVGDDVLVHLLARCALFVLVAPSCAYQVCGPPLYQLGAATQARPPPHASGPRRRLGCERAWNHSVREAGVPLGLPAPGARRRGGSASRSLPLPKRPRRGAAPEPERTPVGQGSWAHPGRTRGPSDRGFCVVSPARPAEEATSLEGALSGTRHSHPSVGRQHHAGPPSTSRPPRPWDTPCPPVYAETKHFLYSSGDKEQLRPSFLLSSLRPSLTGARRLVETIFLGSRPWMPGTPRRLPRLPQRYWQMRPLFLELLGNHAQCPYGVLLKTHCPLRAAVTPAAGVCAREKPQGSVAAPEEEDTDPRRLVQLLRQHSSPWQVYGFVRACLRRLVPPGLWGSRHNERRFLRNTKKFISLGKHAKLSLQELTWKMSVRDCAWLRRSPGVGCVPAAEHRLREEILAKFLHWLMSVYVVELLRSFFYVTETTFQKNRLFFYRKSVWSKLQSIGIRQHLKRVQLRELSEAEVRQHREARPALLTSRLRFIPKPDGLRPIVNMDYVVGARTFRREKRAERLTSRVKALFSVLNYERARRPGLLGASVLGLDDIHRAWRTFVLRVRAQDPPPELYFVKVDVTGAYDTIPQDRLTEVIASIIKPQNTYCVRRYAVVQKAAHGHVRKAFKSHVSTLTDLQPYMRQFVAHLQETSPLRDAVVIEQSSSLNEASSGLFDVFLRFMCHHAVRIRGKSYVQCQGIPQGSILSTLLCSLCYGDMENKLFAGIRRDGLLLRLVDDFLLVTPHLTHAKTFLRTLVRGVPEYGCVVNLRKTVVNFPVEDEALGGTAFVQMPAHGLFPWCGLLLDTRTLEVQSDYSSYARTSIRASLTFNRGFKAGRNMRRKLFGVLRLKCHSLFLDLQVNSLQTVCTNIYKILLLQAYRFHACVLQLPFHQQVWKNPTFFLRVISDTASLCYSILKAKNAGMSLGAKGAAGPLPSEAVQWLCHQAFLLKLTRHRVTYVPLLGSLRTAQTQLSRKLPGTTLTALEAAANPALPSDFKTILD
DNA polymerase I, thermostable (Thermus aquaticus), sequence (P19821 whole entry): as the sequence (P19821 whole entry) above

| SMILES | IC50 [1] | IC50 [2] | Ratio IC50 [3] | IC50 [4, 7] | inhibition [5] | inhibition [6] | IC50 ([4]; sgc-7901) |
| --- | --- | --- | --- | --- | --- | --- | --- |
| O=c1cc(-c2ccc(OCc3ccc(Cl)nc3)cc2)oc2cc(OCc3ccc(Cl)nc3)ccc12 | 5 µM | 3 µM | 1.6 | 18.4 µg/mL (≈ 36.5 µM) |  |  |  |
| O=c1[nH]cc(F)c(=O)[nH]1 [FLUOROURACIL] |  |  |  | 7.38 µg/mL (≈ 56.7 µM) |  |  |  |
| O=c1c(OCc2ccc(Cl)nc2)c(-c2ccccc2)oc2ccccc12 |  |  |  |  | inactive | inactive | Not Active |
| COc1ccc(-c2oc3ccccc3c(=O)c2OCc2ccc(Cl)nc2)cc1 |  |  |  |  | inactive | inactive | Not Active |
| CC(=O)N1N=C(C)CC1c1ccc(OCc2ccc(Cl)nc2)cc1 (stereo unspecified) |  | 46.7 µM |  |  |  |  | Not Active |
| CC(=O)N1N=C(C)CC1c1ccccc1OCc1ccc(Cl)nc1 (stereo unspecified) | 53.2 µM |  |  |  |  | inactive | Not Active |
| COc1ccc(-c2cc(=O)c3ccc(OCc4ccc(Cl)nc4)cc3o2)cc1 | 6.4 µM | 3.1 µM | 2.1 | 35.2 µg/mL (≈ 89.3 µM) |  |  |  |
| O=c1cc(-c2ccccc2)oc2cc(OCc3ccc(Cl)nc3)cc(O)c12 | 27.5 µM | 20.9 µM | 1.3 |  |  |  | Not Active |
| COc1ccc(-c2coc3cc(OCc4ccc(Cl)nc4)ccc3c2=O)cc1 | 7.5 µM | 2.5 µM | 3 | 31.9 µg/mL (≈ 81.1 µM) |  |  |  |
| O=c1cc(-c2ccc(OCc3ccc(Cl)nc3)cc2)oc2cc(OCc3ccc(Cl)nc3)cc(O)c12 | 2 µM | 0.8 µM | 2.5 | 22.3 µg/mL (≈ 42.7 µM) |  |  |  |
| O=c1cc(-c2ccc(OCc3ccc(Cl)nc3)cc2)oc2cc(O)cc(O)c12 | 6.8 µM | 3.5 µM | 1.9 | 25.9 µg/mL (≈ 65.5 µM) |  |  |  |
